For orientation: Ki means a dissociation constant, usually derived from enzyme kinetics or from competition with a known ligand.

This is an account of results in ChEMBL document CHEMBL3396991 (Eur J Med Chem, 2015).

Sequence of Delta-type opioid receptor (P41143 whole entry): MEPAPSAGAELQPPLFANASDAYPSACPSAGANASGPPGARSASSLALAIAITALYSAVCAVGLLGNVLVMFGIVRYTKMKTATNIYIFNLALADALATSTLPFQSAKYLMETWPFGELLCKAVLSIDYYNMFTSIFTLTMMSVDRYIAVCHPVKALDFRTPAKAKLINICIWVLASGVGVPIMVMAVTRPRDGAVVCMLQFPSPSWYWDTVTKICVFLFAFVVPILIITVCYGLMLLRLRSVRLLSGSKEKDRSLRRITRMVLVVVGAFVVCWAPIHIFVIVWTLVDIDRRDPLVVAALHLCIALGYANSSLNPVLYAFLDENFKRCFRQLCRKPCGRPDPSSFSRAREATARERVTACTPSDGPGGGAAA

The target in the first assay is Kappa-type opioid receptor (Homo sapiens, UniProt P41145). Nature of the assay: Antagonist activity at kappa opioid receptor (unknown origin).
Sequence of Kappa-type opioid receptor (Homo sapiens, UniProt P41145) (P41145 whole entry): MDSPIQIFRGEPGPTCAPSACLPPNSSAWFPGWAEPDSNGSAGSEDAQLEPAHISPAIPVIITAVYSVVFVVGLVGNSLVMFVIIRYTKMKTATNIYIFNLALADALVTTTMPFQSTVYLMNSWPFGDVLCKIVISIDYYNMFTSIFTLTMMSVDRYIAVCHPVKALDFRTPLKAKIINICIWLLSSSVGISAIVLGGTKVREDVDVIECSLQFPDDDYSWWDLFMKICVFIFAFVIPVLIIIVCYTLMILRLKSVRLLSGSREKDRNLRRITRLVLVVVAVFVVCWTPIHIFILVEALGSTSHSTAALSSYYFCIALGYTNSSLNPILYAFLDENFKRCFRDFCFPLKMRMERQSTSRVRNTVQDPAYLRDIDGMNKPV
The molecule `Cc1cc(C)cc([C@@H]2CCCN2Cc2ccc(Oc3ccc(C(N)=O)cc3F)cc2)c1` [ATICAPRANT] registered a Ki of 0.8 nM.

For another assay, the species on record is Homo sapiens. Nature of the assay: Selectivity ratio of Ki for mu opioid receptor (unknown origin) to Ki for kappa opioid receptor (unknown origin). Summed up:
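Ratio of two Ki values from radioligand displacement. KOR: rat recombinant receptor in CHO cells, [³H]U69593 (1 nM), 60 min. MOR: human recombinant receptor in HEK cells, [³H]diprenorphine (0.4 nM), 120 min. Both in 50 mM Tris pH 7.4 at room temperature with eight test concentrations. Ki is the mean ± SD of at least three experiments.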
In the case of `Cc1cc(C)cc([C@@H]2CCCN2Cc2ccc(Oc3ccc(C(N)=O)cc3F)cc2)c1` [ATICAPRANT], the Ratio Ki turned out to be 30.

The species entered for a further assay is Homo sapiens. Nature of the assay: Selectivity ratio of Ki for delta opioid receptor (unknown origin) to Ki for kappa opioid receptor (unknown origin). Summed up: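 Ratio of two Ki values from radioligand displacement. KOR: rat recombinant receptor in CHO cells, [³H]U69593 (1 nM), 60 min. DOR: human recombinant receptor, [³H]DADLE (0.5 nM), 120 min. Both in 50 mM Tris pH 7.4 at room temperature with eight test concentrations. Ki is the mean ± SD of at least three independent experiments.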
As for `Cc1cc(C)cc([C@@H]2CCCN2Cc2ccc(Oc3ccc(C(N)=O)cc3F)cc2)c1` [ATICAPRANT], the Ratio Ki came to 194.

The target of a further assay is Kappa-type opioid receptor (Rattus norvegicus, UniProt P34975). As to the kind of experiment: Displacement of [3H]U69593 from rat recombinant kappa opioid receptor expressed in CHO cells after 60 mins. It counts as cell-based.
Sequence of Kappa-type opioid receptor (Rattus norvegicus, UniProt P34975) (P34975 whole entry): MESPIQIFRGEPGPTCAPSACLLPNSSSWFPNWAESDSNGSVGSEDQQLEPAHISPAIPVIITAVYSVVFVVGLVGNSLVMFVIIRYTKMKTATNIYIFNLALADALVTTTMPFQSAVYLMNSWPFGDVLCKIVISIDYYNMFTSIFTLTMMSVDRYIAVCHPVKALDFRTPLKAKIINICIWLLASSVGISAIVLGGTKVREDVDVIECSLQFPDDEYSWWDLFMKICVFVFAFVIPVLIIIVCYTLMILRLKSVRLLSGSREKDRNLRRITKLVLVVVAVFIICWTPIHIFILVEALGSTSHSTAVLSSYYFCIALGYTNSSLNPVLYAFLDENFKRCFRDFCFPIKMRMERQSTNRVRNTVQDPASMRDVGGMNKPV
For the molecule `CC(C)[C@@H](CN1CC[C@@](C)(c2cccc(O)c2)[C@@H](C)C1)NC(=O)[C@H]1Cc2ccc(O)cc2CN1CCCF`, the Ki came to 1.62 nM.
Still for that read-out and setting: then `CC(C)[C@@H](CN1CC[C@@](C)(c2cccc(O)c2)[C@@H](C)C1)NC(=O)[C@H]1Cc2ccc(O)cc2CN1` [JDTIC], with 0.32 nM; and `CC(C)[C@@H](CN1CC[C@@](C)(c2cccc(O)c2)[C@@H](C)C1)NC(=O)[C@H]1Cc2ccc(O)cc2CN1CCF`, with 5.51 nM.
For `CC(C)[C@@H](CN1CC[C@@](C)(c2cccc(O)c2)[C@@H](C)C1)NC(=O)[C@H]1Cc2ccc(OCCF)cc2CN1`, the inhibition constant (Ki) was determined as 24 nM.
On to `CC(C)[C@@H](CN1CC[C@@](C)(c2cccc(O)c2)[C@@H](C)C1)NC(=O)[C@H]1Cc2ccc(OCCCF)cc2CN1`, for which the inhibition constant Ki stood at 8.19 nM.

The target in another assay is Mu-type opioid receptor (Homo sapiens, UniProt P35372). As to the kind of experiment: Displacement of [3H]diprenorphine from human recombinant mu opioid receptor expressed in HEK cells after 60 mins. The class given is cell-based, HEK293. In general terms: Displacement assays read how much labelled ligand stays bound in the presence of the test substance.
Sequence of Mu-type opioid receptor (P35372 whole entry): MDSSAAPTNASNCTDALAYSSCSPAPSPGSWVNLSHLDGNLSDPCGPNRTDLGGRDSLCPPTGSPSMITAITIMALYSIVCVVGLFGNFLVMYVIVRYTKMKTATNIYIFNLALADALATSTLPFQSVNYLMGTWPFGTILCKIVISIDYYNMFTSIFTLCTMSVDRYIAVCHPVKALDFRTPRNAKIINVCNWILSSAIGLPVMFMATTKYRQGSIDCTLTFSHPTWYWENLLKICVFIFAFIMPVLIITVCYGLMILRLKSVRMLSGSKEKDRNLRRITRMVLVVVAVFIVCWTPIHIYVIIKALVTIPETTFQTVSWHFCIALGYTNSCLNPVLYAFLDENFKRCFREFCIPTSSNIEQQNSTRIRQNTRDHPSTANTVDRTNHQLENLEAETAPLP
As to `CC(C)[C@@H](CN1CC[C@@](C)(c2cccc(O)c2)[C@@H](C)C1)NC(=O)[C@H]1Cc2ccc(O)cc2CN1CCCF`, the inhibitory constant (Ki) stood at 19.6 nM.
Regarding `CC(C)[C@@H](CN1CC[C@@](C)(c2cccc(O)c2)[C@@H](C)C1)NC(=O)[C@H]1Cc2ccc(O)cc2CN1CCF`, the Ki was found to be 13.2 nM.
On the same count and under the same terms, next, `CC(C)[C@@H](CN1CC[C@@](C)(c2cccc(O)c2)[C@@H](C)C1)NC(=O)[C@H]1Cc2ccc(OCCF)cc2CN1`: 63.1 nM; `CC(C)[C@@H](CN1CC[C@@](C)(c2cccc(O)c2)[C@@H](C)C1)NC(=O)[C@H]1Cc2ccc(OCCCF)cc2CN1`: 57.5 nM.

The next assay concerns the target Delta-type opioid receptor (Homo sapiens, UniProt P41143). Nature of the assay: Displacement of [3H]DADLE from human recombinant delta opioid receptor expressed in HEK cells after 60 mins. It counts as cell-based, HEK293.
For `CC(C)[C@@H](CN1CC[C@@](C)(c2cccc(O)c2)[C@@H](C)C1)NC(=O)[C@H]1Cc2ccc(O)cc2CN1CCCF`, the Ki was 254 nM.
As to `CC(C)[C@@H](CN1CC[C@@](C)(c2cccc(O)c2)[C@@H](C)C1)NC(=O)[C@H]1Cc2ccc(O)cc2CN1CCF`, the Ki turned out to be 72.8 nM.
Take `CC(C)[C@@H](CN1CC[C@@](C)(c2cccc(O)c2)[C@@H](C)C1)NC(=O)[C@H]1Cc2ccc(OCCF)cc2CN1`: the Ki came to 81.3 nM.
In the case of `CC(C)[C@@H](CN1CC[C@@](C)(c2cccc(O)c2)[C@@H](C)C1)NC(=O)[C@H]1Cc2ccc(OCCCF)cc2CN1`, the Ki stood at 72.9 nM.

Tested on in the next assay: not listed separately
As to the kind of experiment: Selectivity ratio of Ki for human recombinant mu opioid receptor to Ki for rat recombinant kappa opioid receptor.
In the case of `CC(C)[C@@H](CN1CC[C@@](C)(c2cccc(O)c2)[C@@H](C)C1)NC(=O)[C@H]1Cc2ccc(O)cc2CN1CCCF`, the Ratio Ki worked out at 12.2.
`CC(C)[C@@H](CN1CC[C@@](C)(c2cccc(O)c2)[C@@H](C)C1)NC(=O)[C@H]1Cc2ccc(O)cc2CN1CCF`: the Ratio Ki amounted to 2.4.
The same measure, in the same setting: then `CC(C)[C@@H](CN1CC[C@@](C)(c2cccc(O)c2)[C@@H](C)C1)NC(=O)[C@H]1Cc2ccc(OCCF)cc2CN1`, with 2.6.
Regarding `CC(C)[C@@H](CN1CC[C@@](C)(c2cccc(O)c2)[C@@H](C)C1)NC(=O)[C@H]1Cc2ccc(OCCCF)cc2CN1`, the Ratio Ki turned out to be 7.

Tested on in the next assay: not listed separately
Nature of the assay: Selectivity ratio of Ki for human recombinant delta opioid receptor to Ki for rat recombinant kappa opioid receptor. Summed up: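 Ratio of DOR Ki to KOR Ki. […] Both assays in 50 mM Tris pH 7.4 at room temperature, eight concentrations.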
For the molecule `CC(C)[C@@H](CN1CC[C@@](C)(c2cccc(O)c2)[C@@H](C)C1)NC(=O)[C@H]1Cc2ccc(O)cc2CN1CCCF`, the Ratio Ki was found to be 159.
Regarding `CC(C)[C@@H](CN1CC[C@@](C)(c2cccc(O)c2)[C@@H](C)C1)NC(=O)[C@H]1Cc2ccc(O)cc2CN1CCF`, the Ratio Ki is 13.2.
On to `CC(C)[C@@H](CN1CC[C@@](C)(c2cccc(O)c2)[C@@H](C)C1)NC(=O)[C@H]1Cc2ccc(OCCF)cc2CN1`, for which the Ratio Ki was 3.4.
For `CC(C)[C@@H](CN1CC[C@@](C)(c2cccc(O)c2)[C@@H](C)C1)NC(=O)[C@H]1Cc2ccc(OCCCF)cc2CN1`, the Ratio Ki stood at 8.9.
